We go through nine compounds from ChEMBL document CHEMBL2021862, “5-imino-1,2,4-thiadiazoles: first small molecules as substrate competitive inhibitors of glycogen synthase kinase 3” (J Med Chem, 2012).

One data set has as its system Cortical neurone. The data set is described as follows: Neuroprotective activity in rat cortical neurons assessed as decrease in LPS-induced nitrite production at 28 to 52 ug/ml after 24 hrs administered 1 hr before LPS challenge by Griess method. In kind it is functional. In short, it runs like this:
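Cortical neurons from E18 rats were grown in Neurobasal/B-27 at 37 °C, 5% CO2 for 1 week. They were pretreated 1 h with compound, then exposed to supernatant from LPS-stimulated microglia. After 24 h, nitrite in the medium was measured by Griess reaction (equal volume reagent, 15 min room temperature, absorbance 492/540 nm).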

Data set [1] addresses T1, Glycogen synthase kinase-3 beta (Homo sapiens, UniProt P49841). Description: Non-competitive inhibition of human recombinant GSK3beta at 10 uM after 30 mins by Michaelis-Menten equation in presence of 1 to 50 uM ATP. The settings on record: 0.4 to 2 uM, in the assay text read “at 0.4 to 2 uM” for “at 10 uM”. In short, it runs like this:
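Double-reciprocal kinetics on GSK-3β using the ADP-Glo kinase assay. ATP was varied from 1 to 50 μM and inhibitor from 0.4 to 2 μM, with GS-2 fixed at 12.5 μM. Each point is the mean of two experiments, each run in duplicate.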
Target sequence in this assay (P49841 whole entry, looked up): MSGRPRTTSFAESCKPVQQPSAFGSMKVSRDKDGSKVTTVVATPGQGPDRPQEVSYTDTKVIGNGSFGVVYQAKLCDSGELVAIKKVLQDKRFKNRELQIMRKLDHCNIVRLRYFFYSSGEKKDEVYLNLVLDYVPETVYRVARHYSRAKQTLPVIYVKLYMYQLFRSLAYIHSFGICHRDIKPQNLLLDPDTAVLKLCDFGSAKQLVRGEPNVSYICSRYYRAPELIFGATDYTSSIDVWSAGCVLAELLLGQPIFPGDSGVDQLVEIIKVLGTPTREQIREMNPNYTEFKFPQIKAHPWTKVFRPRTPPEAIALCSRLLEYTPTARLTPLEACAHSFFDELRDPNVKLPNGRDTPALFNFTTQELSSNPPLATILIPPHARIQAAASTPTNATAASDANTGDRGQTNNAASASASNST

Another data set relates to NSC. Description: Neurogenic activity in rat hippocampal NSC assessed as increase in beta-tubulin after 24 hrs by DAPI staining-based immunocytometric analysis. In kind it is functional, cell-based. The settings on record: Hippocampus. A digest of the protocol: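 Neurospheres from adult rat hippocampus were expanded in DMEM/F12 with EGF and FGF (10 ng/mL each) and B27, and treated with compound. Spheres were plated on poly-L-lysine without growth factors. Cells were fixed in 4% paraformaldehyde, permeabilized with 0.1% Triton X-100, stained with anti-β-tubulin (Tuj1) and an Alexa secondary, counterstained with DAPI, and imaged by confocal microscopy.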

The target in data set [2] is T1, Glycogen synthase kinase-3 beta. Description: Competitive inhibition of human recombinant GSK3beta at 0.5 to 2.5 uM after 30 mins by Michaelis-Menten equation in presence of 1 uM ATP.
Target sequence in this assay (P49841 whole entry, looked up): as above
Data set [3] shares this target. Description: Inhibition of human recombinant GSK3beta after 30 mins by luminescence assay in presence of ATP.
Target sequence in this assay (P49841 whole entry): as the sequence (P49841 whole entry, looked up) above
Data set [4] can be described thus: Effective permeability across porcine polar brain lipid after 4 hrs by PAMPA. The settings on record: pig; for Papp at 4 h: PAMPA. In general terms: In PAMPA a lipid-coated filter parts donor from acceptor wells.
A further data set concerns Astrocyte. Description: Neuroprotective activity in rat astrocytes assessed as decrease in LPS-induced nitrite production at 28 to 52 ug/ml after 24 hrs administered 1 hr before LPS challenge by Griess method. The class given is functional, cell-based. A digest of the protocol:
(§1)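 Astrocytes and microglia were from neonatal (P2) rat cortex, separated by shaking; microglia received 10 ng/mL GM-CSF. Purity >98% (OX42/GFAP). Cells were pretreated 1 h with compound, then given LPS for 24 h. Supernatant was mixed 1:1 with Griess reagent, left 15 min at room temperature, and absorbance read at 492/540 nm.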
(In general: Nitrite, measured by Griess reagent, commonly stands in for NO production.)

For data set [5], the target named is T1, Glycogen synthase kinase-3 beta. Description: Inhibition of human recombinant GSK3beta at 10 uM after 30 mins by luminescence assay in presence of ATP. In short, it runs like this: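 Human recombinant GSK-3β (20 ng) with prephosphorylated polypeptide substrate 25 μM and ATP 1 μM in 50 mM HEPES pH 7.5, 1 mM EDTA, 1 mM EGTA, 15 mM Mg acetate. Final DMSO ≤1%. Incubated 30 min at 30 °C, stopped with Kinase-Glo reagent, and luminescence read after 10 min. Inhibition is relative to the no-inhibitor maximum. IC50 is the concentration giving 50% activity loss.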
Target sequence in this assay (P49841 whole entry, looked up): as above

The test system of the next data set is Microglia. The data set is described as follows: Neuroprotective activity in rat microglia cells assessed as decrease in LPS-induced nitrite production at 28 to 52 ug/ml after 24 hrs administered 1 hr before LPS challenge by Griess method. In kind it is functional, cell-based. A digest of the protocol:
as §1

Data set [6] deals with T1, Glycogen synthase kinase-3 beta. Description: Competitive inhibition of human recombinant GSK3beta at 12.5 to 100 uM after 30 mins by Michaelis-Menten equation in presence of 1 uM ATP. In short, it runs like this: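 Lineweaver–Burk kinetics on human recombinant GSK-3β. GS-2 substrate was varied from 12.5 to 100 μM against inhibitor at 0.5–2.5 μM, with ATP held at 1 μM. Luminescent kinase read-out. Each point is the mean of two experiments, each run in duplicate.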
Target sequence in this assay (P49841 whole entry, looked up): as above

The source made the active and inactive calls. No cut-off for these calls is given here.

Usually inhibition stands for the percentage by which the read-out fell short of the control. What is called IC50 is the concentration at which inhibition is half-maximal. Usually Papp stands for a coefficient for how fast a substance crosses the barrier. Low values mean slow passage, high ones fast passage.

In the case of `Br.c1ccc(-c2n/c(=N\Cc3cccnc3)sn2-c2ccccc2)cc1`, the outcome in the data set on Cortical neurone, in the data set on NSC, with Astrocyte and with Microglia was Active. The inhibition result in data set [1] and in data set [2] was “Active” in each case. Also, the 50% inhibitory concentration (IC50) in data set [3] came to 1300 nM. In [4], the apparent permeability (Papp) at 4 h is 10.7 ×10⁻⁶ cm/s. Further, the inhibition in [5] is above 60%.

For the compound `Br.c1ccc(-c2n/c(=N\CCN3CCOCC3)sn2-c2ccccc2)cc1`, the inhibition entry in data set [1] and in [2] was “Active” in each case. Further, the half-maximal inhibitory concentration (IC50) in data set [3] came to 900 nM. Besides, the Papp at 4 h in data set [4] amounted to 7.2 ×10⁻⁶ cm/s. The inhibition in data set [5] is above 60%.

Take `Br.COc1ccc(-n2s/c(=N/CCO)nc2-c2ccccc2)cc1`: the result in the data set on Cortical neurone, in the data set with NSC, in the data set on Astrocyte and in the data set with Microglia was Active. The 50% inhibitory concentration (IC50) in data set [3] was 4600 nM. The Papp at 4 h in data set [4] came out at 13.4 ×10⁻⁶ cm/s. For the same compound, the inhibition in data set [5] was above 60%.

Turning to H-YRRAAVPPSPSLSRHSSPHQAEDEEE-OH, the inhibition entry in data set [6] was “Active”.

As to `OCC/N=c1\nc(-c2ccccc2)n(-c2ccccc2)s1`, the outcome in the data set with Cortical neurone, in the data set on NSC, in the data set with Astrocyte and with Microglia was Active. In addition, the inhibition result in [1] and in data set [2] was “Active” throughout. Further, the inhibition in data set [5] is above 60%.

Turning to `Br.CCOC(=O)C/N=c1\nc(-c2ccc(OC)cc2)n(-c2ccccc2)s1`, the IC50 in [3] came to 500 nM. This compound also yielded an apparent permeability coefficient (Papp) at 4 h in data set [4] of 4 ×10⁻⁶ cm/s. For the same compound, the inhibition in data set [5] is above 60%.

As to `Br.COc1ccc(-c2n/c(=N\Cc3cccnc3)sn2-c2ccccc2)cc1`, the IC50 in [3] came out at 1200 nM. In data set [4], this compound had a Papp at 4 h of 4.8 ×10⁻⁶ cm/s. For the same compound, in data set [5], the inhibition is above 60%.

For `CCOC(=O)C/N=c1\nc(-c2ccccc2)n(-c2ccccc2)s1`, the result with Cortical neurone, in the data set on NSC, in the data set on Astrocyte and with Microglia was Active. Also, the inhibition in data set [5] was above 60%.

`Br.COc1ccc(-c2n/c(=N\c3ccccc3)sn2-c2ccccc2)cc1`: the IC50 in data set [3] was 1100 nM. In addition, the Peff result in [4] (pampa, 4 h) is reported as “ND(Insoluble)”. In addition, the inhibition in data set [5] is above 60%.
